Data published in ChEMBL document CHEMBL1629563, “Pharmacokinetic and safety evaluation of BILR 355, a second-generation nonnucleoside reverse transcriptase inhibitor, in healthy volunteers” (Antimicrob Agents Chemother, 2008).

Key:
[1] = Tmax in healthy human at 25 mg, po administered as single dose coadministered with 100 mg of ritonavir; type: ADME, organism-based; conditions: in vivo
[2] = tested on: Homo sapiens; assay: Toxicity in healthy human assessed as occurrence of increase in alanine aminotransferase level at 50 mg, po administered as single dose relative to control; type: organism-based; conditions: in vivo
[3] = Drug excretion in healthy human urine assessed as unchanged drug at 75 mg, po administered as single dose coadministered with 100 mg of ritonavir by high-pressure liquid chromatography-tandem mass spectrometry/mass spectrometry method; type: ADME, organism-based; conditions: read-out: Drug uptake
Summary of the method: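 Ritonavir 100 mg was given 10 h before and with one oral dose of BILR 355 in PEG solution. Urine was collected by weight as predose blank, then 0-6, 6-24 and 24-72 h, stored at −20°C and assayed by LC-MS/MS. fe = unchanged drug excreted (Ae) as a percentage of dose. Line 50: high-fat breakfast 30 min before dosing.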

[4] = Mean residence time in healthy human at 50 mg, po administered as single dose coadministered with 100 mg of ritonavir; type: ADME, organism-based; conditions: in vivo
[5] = Drug excretion in healthy human urine assessed as unchanged drug in healthy human at 12.5 mg, po administered as single dose by high-pressure liquid chromatography-tandem mass spectrometry/mass spectrometry method; type: ADME, organism-based; conditions: read-out: Drug uptake
Summary of the method: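 Urine was collected by weight after one oral dose of BILR 355 in PEG solution in fasted healthy males. Intervals were predose blank, 0-6, 6-24 and 24-72 h, with the bladder voided before each. Aliquots were stored at −20°C and assayed by LC-MS/MS. fe = amount of unchanged drug excreted (Ae) as a percentage of the administered dose.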

[6] = tested on: Homo sapiens; assay: Toxicity in healthy human assessed as occurrence of flatulence at 12.5 mg, po administered as single dose relative to control; type: organism-based; conditions: in vivo
[7] = tested on: Homo sapiens; assay: Toxicity in healthy human assessed as occurrence of fatigue at 37.5 mg, po administered as single dose coadministered with 100 mg of ritonavir; type: organism-based; conditions: in vivo
[8] = tested on: Homo sapiens; assay: Toxicity in healthy human assessed as occurrence of maculopapular rash at 100 mg, po administered as single dose; type: organism-based; conditions: in vivo
[9] = Apparent oral clearance in healthy human at 62.5 mg, po administered as single dose coadministered with 100 mg of ritonavir; type: ADME, organism-based; conditions: in vivo
Summary of the method: (§1)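 Healthy male volunteers, fasted. Ritonavir 100 mg given 10 h before and again together with single oral BILR 355 in PEG solution. EDTA plasma sampled predose to 144 h. LC-MS/MS assay after protein precipitation. Noncompartmental analysis, AUC by linear up/log down trapezoidal rule; Vss = CL/F·(MRTp.o. − 1/Ka).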

[10] = Apparent volume of distribution at steady state in healthy human at 62.5 mg, po administered as single dose coadministered with 100 mg of ritonavir; type: ADME, organism-based; conditions: in vivo, read-out: Vss/F
Summary of the method: (§2)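 Healthy male volunteers, fasted overnight, got one oral dose of BILR 355 in PEG solution with 200 ml water. Ritonavir 100 mg was given 10 h before and again with the dose. Plasma was sampled (EDTA) from predose to 144 h and assayed by validated LC-MS/MS. Cmax and Vz/F came from noncompartmental analysis. Vss/F = CL/F·(MRTp.o. − 1/Ka), with Ka from compartmental modelling.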

[11] = tested on: Homo sapiens; assay: Toxicity in healthy human assessed as occurrence of fatigue at 5 mg, po administered as single dose coadministered with 100 mg of ritonavir; type: organism-based; conditions: in vivo
[12] = Cmax in high fat fed healthy human at 50 mg, po administered as single dose coadministered with 100 mg of ritonavir by high-pressure liquid chromatography-tandem mass spectrometry/mass spectrometry method; type: ADME, organism-based; set-up: dose 50 mg, route oral; conditions: in vivo
Summary of the method: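 Fed cohort: healthy males ate an FDA-recipe high-fat breakfast (about 150/250/500-600 cal from protein/carbohydrate/fat) 30 min before a 50 mg oral dose of BILR 355 in PEG solution. Ritonavir 100 mg was given 10 h before and with the dose. Plasma was sampled over 144 h and assayed by LC-MS/MS. Noncompartmental analysis gave Cmax and Vz/F. Vss/F = CL/F·(MRTp.o. − 1/Ka).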

[13] = tested on: Homo sapiens; assay: Toxicity in healthy human assessed as occurrence of fatigue at 87.5 mg, po administered as single dose coadministered with 100 mg of ritonavir; type: organism-based; conditions: in vivo
[14] = tested on: Homo sapiens; assay: Toxicity in healthy human assessed as occurrence of nausea at 5 mg, po administered as single dose relative to control; type: organism-based; conditions: in vivo
[15] = Renal clearance in high fat fed healthy human at 50 mg, po administered as single dose coadministered with 100 mg of ritonavir by high-pressure liquid chromatography-tandem mass spectrometry/mass spectrometry method; type: ADME, organism-based, Kidney; conditions: in vivo, read-out: CL_renal (converted)
[16] = tested on: Homo sapiens; assay: Toxicity in healthy human assessed as occurrence of herpes simplex at 75 mg, po administered as single dose relative to control; type: organism-based; conditions: in vivo
[17] = tested on: Homo sapiens; assay: Toxicity in healthy human assessed as occurrence of herpes simplex at 12.5 mg, po administered as single dose relative to control; type: organism-based; conditions: in vivo
[18] = Apparent oral clearance in healthy human at 25 mg, po administered as single dose; type: ADME, organism-based; conditions: in vivo
Summary of the method: (§3)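 Healthy male volunteers, six active plus two placebo per dose group, single oral dose in PEG solution with 200 ml water after overnight fast; breakfast 60 to 90 min post-dose. EDTA plasma sampled predose to 144 h. Assayed by validated LC-MS/MS after protein precipitation. Noncompartmental analysis, AUC by linear up/log down trapezoidal rule; Vss = CL/F·(MRTp.o. − 1/Ka).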

[19] = AUC (0 to last) in healthy human at 25 mg, po administered as single dose coadministered with 100 mg of ritonavir; type: ADME, organism-based; set-up: dose 25 mg, route oral, time 0 - last; conditions: plasma; summary of the method: as §1
[20] = tested on: Homo sapiens; assay: Toxicity in healthy human assessed as occurrence of increase in alanine aminotransferase level at 100 mg, po administered as single dose relative to control; type: organism-based; conditions: in vivo
[21] = Apparent volume of distribution in terminal phase in healthy human at 87.5 mg, po administered as single dose coadministered with 100 mg of ritonavir; type: ADME, organism-based; conditions: in vivo, read-out: Vz/F; summary of the method: as §2
[22] = Apparent oral clearance in healthy human at 75 mg, po administered as single dose coadministered with 100 mg of ritonavir; type: ADME, organism-based; conditions: in vivo; summary of the method: as §1
[23] = tested on: Homo sapiens; assay: Ratio of half life in human at 12.5 mg, po in presence of 100 mg of ritonavir to half life in human at 12.5 mg, po; type: ADME, organism-based; conditions: in vivo
[24] = AUC (0 to infinity) in healthy human at 100 mg, po administered as single dose; type: ADME, organism-based; set-up: dose 100 mg, time infinity, route oral; conditions: plasma; summary of the method: as §3
[25] = Renal clearance in healthy human at 25 mg, po administered as single dose by high-pressure liquid chromatography-tandem mass spectrometry/mass spectrometry method; type: ADME, organism-based, Kidney; conditions: in vivo, read-out: CL_renal (converted)
[26] = Renal clearance in healthy human at 5 mg, po administered as single dose by high-pressure liquid chromatography-tandem mass spectrometry/mass spectrometry method; type: ADME, organism-based, Kidney; conditions: in vivo, read-out: CL_renal (converted)
[27] = Apparent oral clearance in healthy human at 12.5 mg, po administered as single dose; type: ADME, organism-based; conditions: in vivo; summary of the method: as §3
[28] = Apparent volume of distribution in terminal phase in healthy human at 12.5 mg, po administered as single dose; type: ADME, organism-based; conditions: in vivo, read-out: Vz/F
Summary of the method: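 Single fasting oral dose of BILR 355 in PEG solution with 200 ml tap water, given to healthy males. Standard breakfast came 60-90 min after the dose. EDTA plasma was sampled predose to 144 h, stored below −18°C and assayed by LC-MS/MS after protein precipitation. Noncompartmental analysis gave Vz/F. Vss/F = CL/F·(MRTp.o. − 1/Ka), with Ka from compartmental modelling.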

- Tmax [1]: 1.75 h
- dose excreted [3]: 5.44%
- MRT [4]: 16.7 h
- dose excreted [5]: 0.212%
- CL/F [9]: 141 mL/min
- Vd/F [10]: 113 L
- Cmax [12]: 430 ng/mL
- CL renal [15]: 4.98 mL/min
- CL/F [18]: 3400 mL/min
- AUC(0-t) [19]: 4140 ng·h/mL
- Vd/F [21]: 114 L
- CL/F [22]: 106 mL/min
- Ratio [23]: 3.9
- AUC(0-inf) [24]: 1310 ng·h/mL
- CL renal [25]: 11.5 mL/min
- CL renal [26]: 4.52 mL/min
- CL/F [27]: 4100 mL/min
- Vd/F [28]: 1430 L
Compound: CCN1c2ncc(CCOc3cc[n+]([O-])c4ccccc34)cc2C(=O)N(C)c2cccnc21 [BILR 355]
- Activity [2]: 0%
- Activity [6]: 0%
- Activity [7]: 0%
- Activity [8]: 0%
- Activity [11]: 0%
- Activity [13]: 0%
- Activity [14]: 0%
- Activity [16]: 0%
- Activity [17]: 0%
- Activity [20]: 0%
